These results are taken from ChEMBL document CHEMBL1122077, “Synthesis and cardiovascular activity of a new series of cyclohexylaralkylamine derivatives related to perhexiline” (1982).

A value given as a limit tells only on which side of the number the result lay.

In experiment [1] the test system is Canis familiaris. Put plainly: In vivo percent coronary flow in Mongrel dogs after administration at 3 mg/Kg (iv). The class given is functional, Canis lupus familiaris. The gist of the method:
(§1)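 Overnight-fasted mongrel dogs of either sex (15–25 kg), pentobarbital 25 mg/kg iv (maintenance 1 mg/kg iv) plus levopromazine 0.5 mg/kg im. Femoral-vein injections at 0.3–1 and 3 mg/kg; coronary flow increase given as percent of the period before the 3 mg/kg injection.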

The species named for experiment [2] is Sus scrofa. Put plainly: Antagonism of calcium-induced contraction of a depolarized coronary in pig. The class given is functional. Details: unit not given beside the values. The gist of the method: (§2)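 Helical pig coronary strips (2–2.5 cm long, 3–4 mm wide) at 0.5 g resting tension in modified Krebs-Henseleit (1.25 mmol/L CaCl2), depolarized, contracted with calcium. Antagonist added 30 min beforehand. Result as pA2 (Arunlakshana–Schild) or pD2' (Ariens–Van Rossum, for noncompetitive antagonism).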

The species entered for experiment [3] is Rattus norvegicus. Put plainly: Alpha-adrenolytic activity (pA2) on the descending thoracic branch of the rat aorta. The class given is functional. The gist of the method: (§3)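 Rat aortic strips held at 2 g resting tension, left about 2 h to stabilize; antagonist put in the bath 30 min before agonist challenge. pA2 by Arunlakshana–Schild analysis as developed by Miesch et al.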

The species named for experiment [4] is Rattus norvegicus. Put plainly: Alpha-adrenolytic activity on the descending thoracic branch of the rat aorta. The class given is functional. The gist of the method: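 Isolated aorta preparation set at 2 g resting tension and stabilized about 2 h. Antagonist was added to the bath 30 min before the assay. Competitive antagonism was expressed as pA2 (Arunlakshana–Schild method). Noncompetitive antagonism was expressed as pD2' (Ariens–Van Rossum calculation).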

Experiment [5] relates to Canis familiaris. Kind of experiment: In vivo percent coronary flow in Mongrel dogs after administering 3 mg/Kg (iv) of the compound; Insoluble. In kind it is functional, organism-based. To be noted: Canis lupus familiaris. The gist of the method: as §1
Experiment [6] is filed under the species Sus scrofa. Put plainly: Antagonism of calcium-induced contraction on the depolarized coronary of pig; Insoluble. The class given is functional, organism-based. The method, boiled down:
as §2

Experiment [7] is filed under the species Rattus norvegicus. Kind of experiment: Alpha-adrenolytic activity (pA2) on the descending thoracic branch of the rat aorta; Insoluble. The class given is functional, organism-based. The gist of the method:
as §3

Turning to `O=[N+]([O-])O.c1ccc(C(CNC2CCCCC2)C2CCCCC2)cc1` (stereo not given), the Coronary flow in the experiment on Canis familiaris [1] is 62. For the same molecule, the “Ca2+ antagonism” value in the experiment filed under Sus scrofa [2] is recorded as 4.6. For the same molecule, in the experiment filed under Rattus norvegicus [3], the Alpha-adrenolytic activity stood at 7.9.
The matching figures for `CC(Cc1ccccc1)NCC(c1ccccc1)C1CCCCC1.O=C(O)/C=C\C(=O)O` (stereo not given): 157, 6.2 and 6.9.
The matching figures for `CC(CCc1ccccc1)NCCC12CC3CC(CC(C3)C1)C2.O=C(O)/C=C\C(=O)O` (stereo not given): 215, 5.1 and 7.15.
`Cl.c1ccc(C(CCNC2CCCCC2)C2CCCCC2)cc1` (stereo not given) gave a Coronary flow in the experiment on Canis familiaris [1] of 156. In the experiment listed under Sus scrofa [2], the “Ca2+ antagonism” value stood at 5.8. This molecule yielded an Alpha-adrenolytic activity in the experiment listed under Rattus norvegicus [3] of 6.8.
For the molecule `C1CCC(NCCC23CC4CC(CC(C4)C2)C3)CC1.O=C(O)/C=C\C(=O)O`, the Coronary flow in the experiment on Canis familiaris [1] is given as 99. Also, the “Ca2+ antagonism” value in the experiment listed under Sus scrofa [2] was determined as 4.7. For the same molecule, the Alpha-adrenolytic activity in the experiment filed under Rattus norvegicus [3] worked out at 6.75.
`C1CCC(NCCCC(C2CCCCC2)C2CCCCC2)CC1.Cl` displayed a Coronary flow with Canis familiaris [1] of 95.5. The “Ca2+ antagonism” value in the experiment listed under Sus scrofa [2] is 4.6. The molecule also had an Alpha-adrenolytic activity in the experiment listed under Rattus norvegicus [3] of 6.05.
The matching figures for `C1CCC(NC(C2CCCCC2)C2CCCCC2)CC1.Cl`: 194, 5.45 and 6.2.
`COc1ccc(CC(C)NCC(c2ccccc2)C2CCCCC2)cc1.O=C(O)/C=C\C(=O)O` (stereo not given) yielded a Coronary flow in the experiment with Canis familiaris [1] of 100.5. Moreover, in the experiment filed under Sus scrofa [2], the “Ca2+ antagonism” value was determined as 5.1. The Alpha-adrenolytic activity in the experiment listed under Rattus norvegicus [4] is reported as 6.
As for `Cc1ccc(C(CNC2CCCCC2)C2CCCCC2)cc1.O=C(O)/C=C\C(=O)O` (stereo not given), in the experiment with Canis familiaris [1], the Coronary flow was 68. Further, the “Ca2+ antagonism” value in the experiment filed under Sus scrofa [2] is given as 6. Moreover, in the experiment filed under Rattus norvegicus [3], the Alpha-adrenolytic activity amounted to 6.55.
The matching figures for `CC(C)(C)NCC(c1ccccc1)C1CCCCC1.Cl` (stereo not given): 104.5, <4.5 and 7.25.
The matching figures for `CN(CCC(C1CCCCC1)C1CCCCC1)C1CCCCC1.O=C(O)/C=C\C(=O)O`: 67, 4.85 and 6.15.
The matching figures for `O=[N+]([O-])O.c1ccc(C(CNC2CCCC2)C2CCCCC2)cc1` (stereo not given): 38.5, 6.2 and 5.9.
For the molecule `C1CCC(C(CC2CCCCN2)C2CCCCC2)CC1` (stereo not given) [PERHEXILINE], the Coronary flow in the experiment on Canis familiaris [1] came to 37.5. Besides, in the experiment listed under Sus scrofa [2], the “Ca2+ antagonism” value was 5.2. The molecule further yielded an Alpha-adrenolytic activity in the experiment filed under Rattus norvegicus [3] of 6.7.
The matching figures for `CN1CCCCC1CC(C1CCCCC1)C1CCCCC1` (stereo not given): 135, 5.3 and 6.9.
The matching figures for `C1CCC(NCCC(C2CCCCC2)C2CCCCC2)CC1.Cl`: 130, 4.85 and 7.25.
`CC(Cc1ccccc1)NCCC12CC3CC(CC(C3)C1)C2.O=C(O)/C=C\C(=O)O` (stereo not given) returned a Coronary flow in the experiment on Canis familiaris [1] of 146. Further, the “Ca2+ antagonism” value in the experiment filed under Sus scrofa [2] came to 4.85. The molecule also registered an Alpha-adrenolytic activity in the experiment listed under Rattus norvegicus [3] of 7.3.
The matching figures for `CC(Cc1ccccc1)NCCC(C1CCCCC1)C1CCCCC1.O=C(O)/C=C\C(=O)O` (stereo not given): 42, 5.2 and <5.
In the experiment on Canis familiaris [1], `COc1ccc(CCNCC(c2ccccc2)C2CCCCC2)cc1OC.O=C(O)/C=C\C(=O)O` (stereo not given) registered a Coronary flow of 73. Also, the “Ca2+ antagonism” value in the experiment filed under Sus scrofa [2] is given as 3.6. This molecule registered an Alpha-adrenolytic activity in the experiment filed under Rattus norvegicus [4] of 7.25.
The matching figures for `CC(Cc1ccc(O)cc1)NCC(c1ccccc1)C1CCCCC1.O=[N+]([O-])O` (stereo not given): 105, 4.8 and 6.35.
Molecule `CC(CCc1ccccc1)NCC(c1ccccc1)C1CCCCC1.O=C(O)/C=C\C(=O)O` (stereo not given) gave a Coronary flow in the experiment with Canis familiaris [1] of 71.5. Moreover, the “Ca2+ antagonism” value in the experiment filed under Sus scrofa [2] turned out to be 6.1. In addition, the Alpha-adrenolytic activity in the experiment filed under Rattus norvegicus [3] came to 7.6.
Consider `C1CCC(NCCCCC(C2CCCCC2)C2CCCCC2)CC1`, for which the Coronary flow result with Canis familiaris [5] is listed as “Insoluble”. In the experiment filed under Sus scrofa [6], the “Ca2+ antagonism” value is recorded as “Insoluble”. Further, the Alpha-adrenolytic activity entry in the experiment filed under Rattus norvegicus [7] was “Insoluble”.
Regarding `CC(CCc1ccccc1)NCCC(C1CCCCC1)C1CCCCC1` (stereo not given), the Coronary flow result in the experiment on Canis familiaris [5] is listed as “Insoluble”. Also, the “Ca2+ antagonism” value in the experiment filed under Sus scrofa [6] was “Insoluble”. For the same molecule, the Alpha-adrenolytic activity entry in the experiment filed under Rattus norvegicus [7] is given as “Insoluble”.
Molecule `COc1ccc(CCNCCC23CC4CC(CC(C4)C2)C3)cc1OC.Cl` registered a Coronary flow in the experiment with Canis familiaris [1] of 133. Moreover, the “Ca2+ antagonism” value in the experiment filed under Sus scrofa [2] stood at 4.8. The molecule also yielded an Alpha-adrenolytic activity in the experiment filed under Rattus norvegicus [4] of 7.35.
The matching figures for `COc1ccc(CCNCCC(C2CCCCC2)C2CCCCC2)cc1OC.O=C(O)/C=C\C(=O)O`: 44.5, 4.1 and 6.3.
The matching figures for `Cl.Oc1ccc(C(CNC2CCCCC2)C2CCCCC2)cc1` (stereo not given): 133.5, 4.5 and 7.1.
